Assays:
[1] = Half life in rat liver microsomes
[2] = biological target: Metabotropic glutamate receptor 5 (Homo sapiens, UniProt P41594); assay: Negative allosteric modulation of human mGluR5 expressed in HEK293 cells assessed as calcium mobilization by FLIPR assay; format: functional, cell-based
[3] = tested on: Mus musculus; assay: Antidepressant activity in ICR mouse assessed as decrease in immobility time at 10 mg/kg, po administered 1 hr before test measured for 4 mins following training for 2 mins by forced swimming test; format: functional; set-up: scale not given: the % may be the effect or the level left
Summary of the method: (§1)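 Mouse forced swim test: ICR mice dosed orally 1 h before testing; 2 min training, then immobility duration recorded over 4 min. Activity expressed as % decrease in immobility duration. Mean ± SEM, n = 8; Dunnett's multiple comparisons after one-way ANOVA (p < 0.05).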

[4] = Half life in mouse liver microsomes
[5] = Half life in human liver microsomes
[6] = biological target: Cytochrome P450 2C9 (Homo sapiens, UniProt P11712); assay: Inhibition of CYP2C9 (unknown origin) at 10 uM; format: ADME
[7] = biological target: Cytochrome P450 2D6 (Homo sapiens, UniProt P10635); assay: Inhibition of CYP2D6 (unknown origin) at 10 uM; format: ADME
[8] = biological target: Cytochrome P450 3A4 (Homo sapiens, UniProt P08684); assay: Inhibition of CYP3A4 (unknown origin) at 10 uM; format: ADME
[9] = biological target: Cytochrome P450 1A2 (Homo sapiens, UniProt P05177); assay: Inhibition of CYP1A2 (unknown origin) at 10 uM; format: ADME
[10] = Ratio of drug level in brain to plasma in Sprague-Dawley rat at 10 mg/kg, ip after 1 hr; format: ADME, organism-based; set-up: dose 10 mg/kg, route intraperitoneal; settings: brain and plasma, read-out: BPR
Summary of the method: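 Sprague–Dawley rats given a single 10 mg/kg intraperitoneal dose. Plasma and brain concentrations measured 1 h after dosing and expressed as a brain/plasma ratio.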

[11] = biological target: hERG (KCNH2) (Homo sapiens, UniProt Q12809); assay: Inhibition of human ERG at 10 uM
[12] = biological target: Cytochrome P450 2C19 (Homo sapiens, UniProt P33261); assay: Inhibition of CYP2C19 (unknown origin) at 10 uM; format: ADME
[13] = Intrinsic clearance in human hepatocytes assessed per 10^6 cells; format: ADME, cell-based, Hepatocyte; settings: read-out: CLH
[14] = biological target: Metabotropic glutamate receptor 1 (Homo sapiens) (UniProt Q13255); assay: Inhibition of mGluR1 (unknown origin) at 10 uM
[15] = Half life in rat plasma; format: ADME, cell-free
[16] = tested on: Mus musculus; assay: Antidepressant activity in ICR mouse assessed as decrease in immobility time at 50 mg/kg, po administered 1 hr before test measured for 4 mins following training for 2 mins by forced swimming test; format: functional; set-up: scale not given: the % may be the effect or the level left; summary of the method: as §1

Sequence of Metabotropic glutamate receptor 5 (P41594 whole entry): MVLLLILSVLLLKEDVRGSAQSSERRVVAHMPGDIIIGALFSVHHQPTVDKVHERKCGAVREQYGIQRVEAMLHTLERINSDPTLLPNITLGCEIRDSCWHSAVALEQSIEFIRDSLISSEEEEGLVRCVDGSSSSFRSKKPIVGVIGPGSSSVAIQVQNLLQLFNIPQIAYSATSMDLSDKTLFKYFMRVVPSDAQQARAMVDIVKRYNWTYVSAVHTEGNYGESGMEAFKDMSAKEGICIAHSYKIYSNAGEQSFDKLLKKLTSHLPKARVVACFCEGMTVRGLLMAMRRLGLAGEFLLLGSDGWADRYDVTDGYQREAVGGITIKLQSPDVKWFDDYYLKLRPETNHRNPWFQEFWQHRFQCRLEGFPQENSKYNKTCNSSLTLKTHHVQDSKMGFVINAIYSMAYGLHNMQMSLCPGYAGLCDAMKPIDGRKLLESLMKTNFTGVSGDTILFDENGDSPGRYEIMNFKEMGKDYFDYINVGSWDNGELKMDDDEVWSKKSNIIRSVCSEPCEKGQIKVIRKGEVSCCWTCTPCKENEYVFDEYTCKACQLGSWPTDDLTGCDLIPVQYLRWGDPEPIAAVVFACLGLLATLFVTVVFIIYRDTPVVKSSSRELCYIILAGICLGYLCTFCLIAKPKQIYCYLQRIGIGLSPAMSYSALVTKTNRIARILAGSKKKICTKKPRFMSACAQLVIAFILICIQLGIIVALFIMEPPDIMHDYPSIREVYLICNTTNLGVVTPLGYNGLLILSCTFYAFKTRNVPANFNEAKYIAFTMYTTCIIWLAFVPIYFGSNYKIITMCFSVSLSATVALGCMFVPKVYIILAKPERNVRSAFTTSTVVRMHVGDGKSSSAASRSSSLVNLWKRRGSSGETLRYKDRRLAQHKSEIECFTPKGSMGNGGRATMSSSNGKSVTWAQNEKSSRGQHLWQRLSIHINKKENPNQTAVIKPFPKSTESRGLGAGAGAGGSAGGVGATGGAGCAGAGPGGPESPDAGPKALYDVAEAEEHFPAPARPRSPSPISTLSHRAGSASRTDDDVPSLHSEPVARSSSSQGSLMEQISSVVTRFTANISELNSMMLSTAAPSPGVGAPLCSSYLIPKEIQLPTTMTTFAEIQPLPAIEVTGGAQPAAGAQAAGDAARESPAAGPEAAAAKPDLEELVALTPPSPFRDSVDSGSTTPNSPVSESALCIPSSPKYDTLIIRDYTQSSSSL
Sequence of hERG (KCNH2) (Q12809 whole entry): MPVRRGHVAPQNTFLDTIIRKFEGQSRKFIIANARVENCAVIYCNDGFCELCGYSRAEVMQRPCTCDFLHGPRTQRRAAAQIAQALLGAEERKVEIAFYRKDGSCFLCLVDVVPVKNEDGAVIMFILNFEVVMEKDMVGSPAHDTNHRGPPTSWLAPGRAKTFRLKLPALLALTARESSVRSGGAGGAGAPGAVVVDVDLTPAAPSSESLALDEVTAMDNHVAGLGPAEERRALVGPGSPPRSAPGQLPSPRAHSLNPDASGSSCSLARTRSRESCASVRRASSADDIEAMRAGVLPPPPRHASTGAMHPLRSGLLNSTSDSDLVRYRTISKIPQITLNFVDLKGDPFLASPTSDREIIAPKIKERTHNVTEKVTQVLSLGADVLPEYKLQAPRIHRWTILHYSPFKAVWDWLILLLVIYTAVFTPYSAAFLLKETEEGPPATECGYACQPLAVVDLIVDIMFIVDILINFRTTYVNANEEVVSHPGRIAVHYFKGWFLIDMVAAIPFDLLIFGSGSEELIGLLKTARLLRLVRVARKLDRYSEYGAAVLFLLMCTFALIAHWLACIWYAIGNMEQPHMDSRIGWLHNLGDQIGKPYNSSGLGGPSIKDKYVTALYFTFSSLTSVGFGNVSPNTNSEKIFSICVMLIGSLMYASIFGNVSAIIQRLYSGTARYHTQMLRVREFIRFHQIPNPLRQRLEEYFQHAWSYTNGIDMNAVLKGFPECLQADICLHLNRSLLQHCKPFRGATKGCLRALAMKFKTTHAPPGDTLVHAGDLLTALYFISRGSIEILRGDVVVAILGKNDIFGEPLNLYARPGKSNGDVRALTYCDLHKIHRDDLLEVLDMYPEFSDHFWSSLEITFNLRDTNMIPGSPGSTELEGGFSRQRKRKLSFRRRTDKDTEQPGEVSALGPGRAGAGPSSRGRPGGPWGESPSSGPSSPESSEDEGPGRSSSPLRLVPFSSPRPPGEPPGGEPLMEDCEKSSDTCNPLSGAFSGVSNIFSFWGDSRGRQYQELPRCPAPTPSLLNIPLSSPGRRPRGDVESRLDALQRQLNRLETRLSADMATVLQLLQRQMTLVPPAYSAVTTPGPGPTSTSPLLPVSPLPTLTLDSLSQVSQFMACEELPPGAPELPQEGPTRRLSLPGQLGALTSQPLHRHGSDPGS
Sequence of Cytochrome P450 2C19 (P33261 whole entry): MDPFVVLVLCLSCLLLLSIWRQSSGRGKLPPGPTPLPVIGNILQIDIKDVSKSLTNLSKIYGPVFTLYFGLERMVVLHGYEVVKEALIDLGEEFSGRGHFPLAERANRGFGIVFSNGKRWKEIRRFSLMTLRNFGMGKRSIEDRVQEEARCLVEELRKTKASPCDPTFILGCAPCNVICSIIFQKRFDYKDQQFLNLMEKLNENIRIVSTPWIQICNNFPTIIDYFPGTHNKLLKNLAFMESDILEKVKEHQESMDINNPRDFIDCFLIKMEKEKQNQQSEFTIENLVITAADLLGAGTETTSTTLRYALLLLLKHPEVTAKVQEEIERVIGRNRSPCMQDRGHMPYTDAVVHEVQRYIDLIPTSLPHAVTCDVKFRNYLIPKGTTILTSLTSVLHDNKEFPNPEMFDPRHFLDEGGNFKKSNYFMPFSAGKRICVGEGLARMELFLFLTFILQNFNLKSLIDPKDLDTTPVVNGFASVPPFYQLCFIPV
Sequence of Cytochrome P450 1A2 (P05177 whole entry): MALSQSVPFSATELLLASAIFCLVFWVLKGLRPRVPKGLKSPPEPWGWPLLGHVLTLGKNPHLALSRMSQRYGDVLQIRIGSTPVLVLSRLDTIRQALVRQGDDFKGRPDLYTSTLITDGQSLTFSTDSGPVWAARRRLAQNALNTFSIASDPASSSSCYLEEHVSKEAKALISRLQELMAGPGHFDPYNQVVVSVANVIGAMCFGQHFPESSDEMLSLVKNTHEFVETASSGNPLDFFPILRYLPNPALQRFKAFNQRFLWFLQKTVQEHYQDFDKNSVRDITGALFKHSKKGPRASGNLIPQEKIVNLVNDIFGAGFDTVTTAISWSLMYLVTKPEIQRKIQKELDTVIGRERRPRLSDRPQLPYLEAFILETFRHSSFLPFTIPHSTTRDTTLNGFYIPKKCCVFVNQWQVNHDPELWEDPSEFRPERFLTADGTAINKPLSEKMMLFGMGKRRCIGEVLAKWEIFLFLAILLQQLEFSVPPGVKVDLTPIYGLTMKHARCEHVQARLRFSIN
Sequence of Metabotropic glutamate receptor 1 (Homo sapiens) (Q13255 19-1194 limits assumed): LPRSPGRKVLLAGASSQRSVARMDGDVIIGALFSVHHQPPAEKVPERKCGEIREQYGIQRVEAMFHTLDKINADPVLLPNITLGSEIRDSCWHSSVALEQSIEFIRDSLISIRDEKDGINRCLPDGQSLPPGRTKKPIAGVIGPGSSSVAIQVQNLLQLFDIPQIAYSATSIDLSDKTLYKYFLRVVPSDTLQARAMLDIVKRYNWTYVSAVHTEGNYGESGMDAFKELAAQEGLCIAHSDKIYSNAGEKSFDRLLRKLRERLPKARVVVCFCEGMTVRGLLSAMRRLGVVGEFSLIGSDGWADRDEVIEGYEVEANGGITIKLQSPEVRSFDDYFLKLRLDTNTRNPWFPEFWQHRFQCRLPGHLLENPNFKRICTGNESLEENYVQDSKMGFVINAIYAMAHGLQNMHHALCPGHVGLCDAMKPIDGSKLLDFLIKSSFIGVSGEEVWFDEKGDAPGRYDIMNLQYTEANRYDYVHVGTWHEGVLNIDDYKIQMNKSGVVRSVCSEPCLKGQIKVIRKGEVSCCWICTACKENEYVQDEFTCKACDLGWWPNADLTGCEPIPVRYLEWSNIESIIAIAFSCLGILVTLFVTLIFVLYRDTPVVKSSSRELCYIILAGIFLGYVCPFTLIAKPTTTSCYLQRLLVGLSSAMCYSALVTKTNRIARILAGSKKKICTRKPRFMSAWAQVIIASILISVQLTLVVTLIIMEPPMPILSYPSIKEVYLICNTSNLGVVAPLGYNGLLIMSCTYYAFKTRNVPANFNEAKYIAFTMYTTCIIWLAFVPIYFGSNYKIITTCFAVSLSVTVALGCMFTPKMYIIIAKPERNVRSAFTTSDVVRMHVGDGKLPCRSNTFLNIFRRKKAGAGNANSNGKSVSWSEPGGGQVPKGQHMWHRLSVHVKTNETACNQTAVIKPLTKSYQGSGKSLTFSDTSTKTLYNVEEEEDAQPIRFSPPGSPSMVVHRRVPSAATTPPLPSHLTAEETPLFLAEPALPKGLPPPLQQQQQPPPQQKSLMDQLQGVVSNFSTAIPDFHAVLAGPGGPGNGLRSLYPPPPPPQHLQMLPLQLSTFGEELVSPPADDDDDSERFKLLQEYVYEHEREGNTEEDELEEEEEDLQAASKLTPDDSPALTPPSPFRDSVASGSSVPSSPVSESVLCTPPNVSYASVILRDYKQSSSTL
Sequence of Cytochrome P450 3A4 (P08684 whole entry): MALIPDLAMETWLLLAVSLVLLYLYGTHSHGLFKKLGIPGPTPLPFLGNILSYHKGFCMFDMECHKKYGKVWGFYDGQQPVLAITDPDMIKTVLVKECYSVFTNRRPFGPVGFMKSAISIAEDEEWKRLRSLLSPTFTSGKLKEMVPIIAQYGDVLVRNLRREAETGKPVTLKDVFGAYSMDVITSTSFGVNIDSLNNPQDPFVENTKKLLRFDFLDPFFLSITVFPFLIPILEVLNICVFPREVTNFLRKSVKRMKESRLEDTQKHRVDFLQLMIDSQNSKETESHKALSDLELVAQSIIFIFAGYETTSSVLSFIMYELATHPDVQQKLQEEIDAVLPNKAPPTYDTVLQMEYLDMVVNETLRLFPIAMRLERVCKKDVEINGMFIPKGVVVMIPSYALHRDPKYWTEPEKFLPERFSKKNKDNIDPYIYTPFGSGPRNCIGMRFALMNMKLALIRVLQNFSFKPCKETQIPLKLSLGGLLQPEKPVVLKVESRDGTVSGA

half-life ([1]; liver microsomes) [h]	IC50 [2] [nM]	half-life ([4]; liver microsomes) [h]	half-life ([5]; liver microsomes) [h]	half-life ([1]; microsomes) [h]	half-life ([4]; microsomes) [h]	half-life ([5]; microsomes) [h]	Structure (SMILES)	Activity [3] [%]	other results
> 5	38	3.23	> 5	–	–	–	Cc1cccc(NC(=O)c2nn(C)c(-c3ccc(C(F)(F)F)cc3)c2C)n1	18.5	–
–	56.3	–	–	2.68	> 5	> 5	Cc1c(C(=O)Nc2ccnc(Cl)c2)nn(C)c1-c1ccc(F)cc1	39.1	–
0.967	130	1.63	4.48	–	–	–	Cc1c(C(=O)Nc2cccc(C(F)(F)F)n2)nn(C)c1-c1ccc(F)cc1	–	–
1.8	16.4	1.93	1.92	–	–	–	Cc1c(C(=O)Nc2cccc(Cl)n2)nn(C)c1-c1ccc(F)cc1	12.6	–
–	4.3	–	–	2.48	0.7	0.767	Cc1cccc(NC(=O)c2nn(C)c(-c3ccc(F)c(F)c3)c2C)n1	58.8	–
2.75	40.4	4.63	4.72	–	–	–	Cc1nc(C(=O)Nc2ccnc(Cl)n2)c(C)n1-c1ccc(F)cc1	65.3	inhibition (INH) [6]: Not Active; inhibition (INH) [7]: Not Active; inhibition (INH) [8]: Not Active; inhibition (INH) [9]: Not Active; Kp at 1 h [10]: 1.63; inhibition at 10 µM [11]: 13%; inhibition (INH) [12]: Not Active; hepatocyte CLint [13]: 0.99 µL/min/1e6 cells; inhibition [14]: 10%
1.58	17	1.18	> 5	–	–	–	COc1ccc(-c2c(C)c(C(=O)Nc3cccc(C)n3)nn2C)cc1	14.4	–
–	94.5	–	–	1.27	1.4	1.28	Cc1cc(NC(=O)c2nn(C)c(-c3ccc(F)cc3)c2C)ccn1	–	–
–	10.3	–	–	> 5	0.65	> 5	Cc1c(C(=O)Nc2ccc(F)cn2)nn(C)c1-c1ccc(F)cc1	36.8	–
–	95	–	–	–	–	–	Cc1cccc(NC(=O)c2cc(-c3ccccc3)n(C)n2)n1	–	half-life [15]: < 1 h
1.27	3.7	0.633	1.12	–	–	–	Cc1cccc(NC(=O)c2nn(C)c(-c3ccc(F)cc3F)c2C)n1	25.7	–
–	27	–	–	–	–	–	Cc1cccc(NC(=O)c2nn(C)c3c2CCCC3)n1	–	–
–	147	–	–	–	–	–	COc1ccc(-n2c(C)nc(C(=O)Nc3cccc(C)n3)c2C)cc1	–	–
–	645	–	–	–	–	–	Cc1cccc(NC(=O)c2nn(C)c(-c3ccc(N(C)C)cc3)c2C)n1	–	–
–	2700	–	–	–	–	–	Cc1cnc(NC(=O)c2nn(C)c(-c3ccc(F)cc3)c2C)s1	–	–
–	911	–	–	–	–	–	Cc1cccc(NC(=O)c2nn(C)c(OCc3ccc(F)cc3)c2C)n1	–	–
> 5	7.1	> 5	> 5	–	–	–	Cc1c(C(=O)Nc2ccnc(Cl)n2)nn(C)c1-c1ccc(F)cc1	31.2	–
–	88.3	–	–	1.83	0.533	> 5	Cc1nc(C(=O)Nc2ccc(F)cn2)c(C)n1-c1ccc(F)cc1	–	–
–	27	–	–	–	–	–	CCc1c(C(=O)Nc2cccc(C)n2)nn(C)c1-c1ccccc1	–	–
–	301	–	–	–	–	–	Cc1c(C(=O)Nc2ccncc2)nn(C)c1-c1ccc(F)cc1	–	–
3.65	184	0.267	> 5	–	–	–	Cc1c(C(=O)Nc2ccc(Cl)cn2)nn(C)c1-c1ccc(F)cc1	–	–
–	71	–	–	0.617	0.133	0.7	Cc1cccc(NC(=O)c2nn(C)c(-c3ccncc3)c2C)n1	–	–
–	28	–	–	2.77	1.65	3.55	Cc1nc(NC(=O)c2nn(C)c(-c3ccc(F)cc3)c2C)ccc1F	–	–
–	20	–	–	–	–	–	Fc1ccc2nc(CCC#Cc3ccccn3)cn2c1 [DIPRAGLURANT]	–	Activity [16]: 44.3%
–	62	–	–	1.57	5	3.75	Cc1nc(C(=O)Nc2ccnc(Cl)c2)c(C)n1-c1ccc(F)cc1	–	–
–	17.1	–	–	0.983	1.35	0.9	Cc1cccc(NC(=O)c2nc(C)n(-c3ccc(Cl)cc3)c2C)n1	–	–
1.2	173	2.63	3.27	–	–	–	Cc1nc(C(=O)Nc2cccc(C(F)(F)F)n2)c(C)n1-c1ccc(F)cc1	–	–
–	1300	–	–	–	–	–	Cc1cccc(NC(=O)c2nn(C)c(OCC3CCCCC3)c2C)n1	–	–

Reference: ChEMBL document CHEMBL2346654, “Discovery of biological evaluation of pyrazole/imidazole amides as mGlu5 receptor negative allosteric modulators” (Bioorg Med Chem Lett, 2013)
